The source made the active and inactive calls. The calls are words filed in the database; no cut-off is given here.

Data set [1] relates to Mus musculus. The experiment in a line: Toxicity against KKAy mouse assessed as plasma gammaGTP level at 10 mg/kg/day, po for 14 days (reference value: 5.8 +/- 0.6 IU). Format: organism-based. The arrangement: route oral. Conditions: in vivo, 336 h.
Data set [2] deals with Mus musculus. The experiment in a line: Toxicity in ICR mouse assessed as change in renal function parameters at 30 mg/kg/day, po for 7 days. Format: organism-based. Details: route oral. Conditions: in vivo, 168 h. The procedure, abridged: (§1)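 Male ICR mice, 6−7 weeks old, four per cage, grouped by body weight. Oral 30 mg/kg or vehicle (1% ethanol/0.5% CMC in water, 10 mL/kg) once daily for 7 days, body weight recorded daily. After overnight fasting, mice were weighed under ether, and liver was removed and weighed. Serum was analysed on a dry-chemistry analyser for TG, TCHO, ALP, CRE, BUN and other markers. n = 7−23, ANOVA.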

In data set [3] the target is T1, Oxysterols receptor LXR-alpha (Homo sapiens) (UniProt Q13133).
T1 sequence (whole entry): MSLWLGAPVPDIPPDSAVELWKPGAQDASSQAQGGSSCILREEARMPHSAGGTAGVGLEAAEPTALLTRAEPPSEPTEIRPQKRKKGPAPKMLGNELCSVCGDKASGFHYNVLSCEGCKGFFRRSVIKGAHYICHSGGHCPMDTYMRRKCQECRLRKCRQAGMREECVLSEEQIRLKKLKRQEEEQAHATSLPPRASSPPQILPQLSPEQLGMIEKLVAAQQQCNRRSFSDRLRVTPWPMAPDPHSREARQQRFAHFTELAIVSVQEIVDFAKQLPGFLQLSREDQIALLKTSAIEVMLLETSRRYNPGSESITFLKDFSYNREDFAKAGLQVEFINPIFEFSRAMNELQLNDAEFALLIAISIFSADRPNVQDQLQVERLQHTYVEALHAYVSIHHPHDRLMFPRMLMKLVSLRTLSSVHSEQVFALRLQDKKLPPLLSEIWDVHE
The data set can be described thus: Transactivation of LXRalpha (unknown origin) by luciferase reporter gene assay relative to carba-T0901317. The procedure, abridged:
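Heterodimer luciferase assay in COS-1 cells cotransfected with RXRα (0.5 μg), partner receptor (PPARγ or LXRα, 0.5 μg) and partner response element reporter (4.0 μg), plus SEAP. Compound (DMSO below 1%) was added with seeding at about 2.0 × 10⁴ cells/well, then 18 h at 37 °C, 5% CO2. Luciferase was normalized to SEAP. Triplicates, three runs.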
In general terms: A reporter such as luciferase makes a cellular process visible.

In data set [4] the test system is Rattus norvegicus. The experiment in a line: Toxicity in Sprague-Dawley rat assessed as enlargement of spleen at 30 mg/kg, po for 28 days. Format: organism-based. The arrangement: dose 30 mg/kg, route oral. Conditions: in vivo, 672 h. The procedure, abridged: (§2)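 Male and female SD rats, four weeks old on arrival, two per cage. Oral 30 mg/kg/day or vehicle (1% ethanol/0.5% CMC in water, 5 mL/kg) for 28 days, body weight recorded daily. After overnight fasting and isoflurane anaesthesia, liver, brain, kidney, spleen and testis were weighed, and serum was collected (2000g, 10 min, 4 °C) for blood chemistry.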

The subject of data set [5] is Mus musculus. The experiment in a line: Toxicity in ICR mouse assessed as increase in blood triglyceride level at 30 mg/kg/day, po for 7 days. Format: organism-based. The arrangement: route oral. Conditions: in vivo, 168 h. An outline of the steps:
as §1

The test system of data set [6] is Mus musculus. The experiment in a line: Hepatotoxicity in ICR mouse assessed as increase in ALP level at 30 mg/kg, po for 7 days. Format: toxicity, organism-based. Details: dose 30 mg/kg, route oral. Conditions: in vivo, 168 h. The procedure, abridged:
as §1

In data set [7] the test system is Mus musculus. The data set can be described thus: Toxicity in ICR mouse assessed as weight gain at 30 mg/kg/day, po for 7 days relative to control. Format: organism-based. Details: route oral. Conditions: in vivo, 168 h. The procedure, abridged: as §1
The subject of data set [8] is Rattus norvegicus. The data set can be described thus: Toxicity in Sprague-Dawley rat assessed as change in body weight at 30 mg/kg, po for 28 days. Format: organism-based. The arrangement: dose 30 mg/kg, route oral. Conditions: in vivo, 672 h. The procedure, abridged: as §2
Data set [9] relates to Mus musculus. The data set can be described thus: Antidiabetic activity in KKAy mouse at 10 mg/kg/day, po for 14 days measured on day 15 by oral glucose tolerance test relative to control. Format: functional, organism-based. An outline of the steps: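 On day 15, KK-A^y mice dosed orally at 10 mg/kg/day for 14 days were fasted 17 h and given oral glucose at 1 g/kg. Blood glucose was read by glucose oxidase at 0, 15, 30, 45, 60, 90 and 120 min. n = 4−5.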

For data set [10], the target named is T2, Retinoic acid receptor RXR-alpha (Homo sapiens) (UniProt P19793).
T2 sequence (whole entry): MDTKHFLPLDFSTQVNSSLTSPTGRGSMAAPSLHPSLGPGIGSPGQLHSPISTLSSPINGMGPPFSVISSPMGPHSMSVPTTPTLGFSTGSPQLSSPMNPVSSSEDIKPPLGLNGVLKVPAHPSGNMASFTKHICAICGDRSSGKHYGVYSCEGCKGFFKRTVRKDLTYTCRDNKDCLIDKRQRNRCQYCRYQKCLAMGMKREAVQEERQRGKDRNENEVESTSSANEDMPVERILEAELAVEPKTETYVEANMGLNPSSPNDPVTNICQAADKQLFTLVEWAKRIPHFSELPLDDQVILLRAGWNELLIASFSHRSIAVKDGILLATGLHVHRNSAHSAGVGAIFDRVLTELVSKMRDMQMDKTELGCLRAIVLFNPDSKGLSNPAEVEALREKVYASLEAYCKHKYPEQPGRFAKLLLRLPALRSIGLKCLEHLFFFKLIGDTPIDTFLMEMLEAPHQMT
The experiment in a line: Transactivation of RXRalpha (unknown origin) expressed in COS1 cells at 0.1 uM after 18 hrs by luciferase reporter gene assay relative to bexarotene. Format: cell-based. Conditions: COS-1. The procedure, abridged: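 COS-1 cells in DMEM with 10% FBS at 37 °C, 5% CO2, transfected with RXRα, an RXR-response-element luciferase reporter and a SEAP background vector. Cells were seeded at about 2.0 × 10⁴ per well with compound (DMSO below 1%) for 18 h. Luciferase was normalized to SEAP and expressed relative to 1 μM reference RXR full agonist as 100%. EC50 came from full dose-response curves. Triplicates, at least three experiments.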

The target in data set [11] is RXR alpha/PPAR gamma (Homo sapiens) (UniProt P37231+P19793). The data set can be described thus: Transactivation of PPARgamma/RXRalpha (unknown origin) by luciferase reporter gene assay relative to TIPP703. Format: protein-complex assay. An outline of the steps: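 Heterodimer reporter in COS-1 cells co-transfected with RXRα (0.5 μg), partner receptor (LXRα for line 2, PPARγ for line 3; 0.5 μg), partner response element-luciferase (4.0 μg), and SEAP. Compound (DMSO below 1%) with ~2.0 × 10⁴ cells/well, 18 h, 37 °C; luciferase normalized to SEAP; triplicate, three runs.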

The test system of data set [12] is Mus musculus. The experiment in a line: Toxicity against KKAy mouse assessed as plasma ALP level at 10 mg/kg/day, po for 14 days (reference value: 358.2 +/- 43.1 IU). Format: organism-based. The arrangement: route oral. Conditions: in vivo, 336 h.

On to `Cc1cc2c(cc1-n1c(C(F)(F)F)nc3cc(C(=O)O)ccc31)C(C)(C)CCC2(C)C`, for which the Activity with Mus musculus [1] is recorded as 6.3 IU; in the data set on Mus musculus [2], “Non-toxic”; in the data set on Rattus norvegicus [4] it was “Toxic”; in the data set on Mus musculus [5], “Non-toxic”; in the data set on Mus musculus [6] it was “Toxic”; in the data set with Mus musculus [7] it was “Non-toxic”. In addition, the Activity result in the data set on Rattus norvegicus [8] was “Non-toxic”; in the data set with Mus musculus [12], 554 IU. Also, the outcome in [3] and in data set [11] was Active. Besides, the result with Mus musculus [9] was inactive. Also, in data set [10], the Efficacy was found to be 21%.
